Assay outcomes (PubChem BioAssay)
NPY-Y1 antag = blocks the human neuropeptide Y Y1 receptor; P25929; HEK293-CNG Y1 cells, membrane potential fluorescence; NPY at EC95, then isoproterenol; inhibition, % at 3.6 µM; 200,000 tested, 1% active;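 active means inhibition above the campaign mean inhibition of all tested compounds plus 3 SD, cut at about 20% in these data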;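 further: 0% = DMSO wells given NPY plus isoproterenol and 100% = isoproterenol alone without NPY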
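Material: HEK293 Y1/CNG channel cell line | Also added: NPY (25 nM), isoproterenol (1 µM), Ro 20-1724 (25 µM) | Compound: One concentration, 3.6 µM, in 0.4% DMSO | Schedule: 3 h dye uptake, 1 h room-temperature compound, 45 min post-isoproterenol | Signal: Membrane-potential fluorescent dye readout | Read-out: % inhibition of NPY effect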
NPY2 pot ag = human NPY-Y2 potentiation or agonism, primary screen; AID 1359; cells expressing NPY-Y2, potentiator/agonist read-out; 220,000 tested, 0.45% active; activation, % at 3.6 µM; P49146; in the data active means activation above about 27%;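 further: cells stimulated with NPY near EC25 plus isoproterenol at EC100; 0% = vehicle plus submaximal agonist and 100% = vehicle plus saturating agonist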
Target sequence (P49146 whole entry, looked up): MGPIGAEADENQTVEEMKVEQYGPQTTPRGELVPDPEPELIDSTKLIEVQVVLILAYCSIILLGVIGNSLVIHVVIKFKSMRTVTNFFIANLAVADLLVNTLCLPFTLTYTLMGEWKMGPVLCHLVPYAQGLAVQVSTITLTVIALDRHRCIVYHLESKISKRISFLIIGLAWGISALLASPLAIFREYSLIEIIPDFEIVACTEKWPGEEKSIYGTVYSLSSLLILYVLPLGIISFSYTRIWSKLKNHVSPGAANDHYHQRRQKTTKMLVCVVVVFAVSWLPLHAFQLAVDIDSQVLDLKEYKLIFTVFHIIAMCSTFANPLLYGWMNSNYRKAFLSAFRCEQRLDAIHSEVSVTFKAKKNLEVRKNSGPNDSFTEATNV
NPY1 pot ag = human NPY-Y1 potentiation or agonism, primary screen; P25929; 220,000 tested, 0.37% active; NPY-Y1 expressing cells, potentiator/agonist activation; activation, % at 3.6 µM; AID 1304; in the data active means activation above about 33%, passing the limit was not always enough;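 further: cells stimulated with NPY at EC10 then isoproterenol at EC100; 0% = low agonist plus stimulus and 100% = saturating agonist plus stimulus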
NPY Y2 blocker = antagonists of human neuropeptide Y receptor Y2 | 140,000 tested, 0.99% active | P49146 | inhibition, % at 2.7 µM | NPY-Y2 expressing cells, antagonist mode;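 further: 0% = vehicle with agonist challenge and 100% = reference antagonist with challenge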
NPY-Y1 ant conf = human NPY-Y1 antagonism, confirmation | shares compounds with NPY-Y1 antag | HEK293-CNG NPY-Y1, membrane potential fluorescence, cAMP; NPY challenge against isoproterenol-raised cAMP | inhibition, % at 3.6 µM | 1,200 tested, 21% active; in the data active means inhibition above about 20%;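 further: 0% = vehicle with agonist plus stimulus and 100% = stimulus alone without agonist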
NPY-Y2 antag ct = antagonizes human NPY-Y2, counter-screen to NPY-Y1 antagonists; HEK293 NPY-Y2 CNG membrane potential fluorescence, antagonism; cells given NPY, then isoproterenol; AID 1255; 1,200 tested, 28% active; inhibition, % at 3.6 µM; shares compounds with NPY-Y1 antag;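 further: 0% = DMSO with agonist challenge and 100% = reference antagonist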
Active calls of the source: *; · = not tested or not shown. Only some compounds are listed: those with a hit (about 1.8% of all), similar ones and a draw of the others. Unless noted, no stated cut-off is given here; in the data, active means inhibition above about 17%; inactive means the rest.

SMILES	NPY-Y1 antag	NPY2 pot ag	NPY1 pot ag	NPY Y2 blocker	NPY-Y1 ant conf	NPY-Y2 antag ct
CN(C)Cc1cc(CCNC(=O)c2ccc(Cl)cc2)ccc1O	22*	5	-11	2	-1	2
Cc1cc(C#N)c(C)c(SCc2[nH]nc3c2C(c2ccccc2)C(C#N)=C(N)O3)n1 (stereo unspecified)	21*	-16	-27	8	59*	39*
COc1cccc(Oc2nnnn2-c2ccccc2)c1	2	-7	12	1	·	·
COc1ccc(CCNC(=O)c2ccc(CN3CCC(Cc4ccccc4)CC3)cc2)cc1	5	2	7	0	·	·
CCN1C(=O)CC(N2CCN(c3ccc(C(=O)c4ccccc4)cc3)CC2)C1=O (stereo unspecified)	7	-8	-20	2	·	·
O=C(CSc1ccc2c(c1)OCCO2)NCCc1ccc(Cl)cc1Cl	20*	-21	-44	12	8	7
O=C(CCc1ccc(Oc2cc([N+](=O)[O-])cc([N+](=O)[O-])c2)cc1)Nc1cccc(Cl)c1	1	-2	-42	-1	·	·
CCOC(=O)CC1=C(C(=O)OCC)C(c2ccc(OC)c(OC)c2)C(C#N)=C(N)O1 (stereo unspecified)	1	0	-12	2	·	·
Cc1cc(C)nc(NC(=O)CSc2nc3ccccc3s2)n1	2	-1	-23	2	·	·
Cc1ccc(-c2nn(CC(=O)Nc3cccnc3)c(=O)c3ccccc23)cc1	2	1	0	1	·	·
CCCOC(=O)C(C)n1c(-c2ccccc2)nc2ccccc2c1=O (stereo unspecified)	33*	-66	-58	14	13	11
CCOC(=O)Cn1c(=O)oc2cc(S(=O)(=O)N3CCCc4ccccc43)ccc21	-13	26	31	0	·	·
O=C(Nc1ccccc1)c1ccccc1NS(=O)(=O)c1ccc(Cl)s1	2	14	47	7	·	·
Cc1ccc2oc(=O)n(Cc3ccccc3OC(C)C)c2c1	14	-10	-21	14	·	·
CCOc1ccc(OCC(=O)Nc2ccc(S(N)(=O)=O)cc2)cc1	4	-10	-7	·	·	·
Clc1ccc(SCCOCCN2CCc3ccccc3C2)cc1	23*	-5	-23	·	15	12
CCC(CC)C1C(C#N)=C(N)Oc2n[nH]c(C)c21 (stereo unspecified)	-6	2	14	2	·	·
COc1cc(CC(=O)Nc2cccc(SC)c2)cc(OC)c1OC	15	5	12	·	·	·
CCOc1ccc(CNC(=O)c2ccc(Sc3ccc(Cl)cc3)c(NC(C)=O)c2)cc1	41*	-35	-70	16	24*	20*
Cn1c2ccccc2c2cnn(CC(=O)O)c(=O)c21	26*	-40	-48	12	7	7
COc1ccc(C2c3c(-c4ccccc4O)n[nH]c3C(=O)N2Cc2ccco2)cc1OC (stereo unspecified)	·	-29	-21	·	·	·
COc1ccccc1NC(=O)COc1ccc(Br)cc1CNCCCN1CCOCC1	22*	-4	-11	·	12	15
O=C(NCCCn1ccnc1)/C(=C\c1cccs1)NC(=O)c1ccco1	3	17	-4	3	·	·
N=c1n(Cc2ccccc2)c2ccccc2n1CC(O)c1ccccc1 (stereo unspecified)	28*	-14	-24	16	9	16
COc1ccc(-c2onc(C)c2-c2cnn(-c3ccccc3)c2)c(O)c1C	31*	-44	-34	·	6	13
SMILES	NPY-Y1 antag	NPY2 pot ag	NPY1 pot ag	NPY Y2 blocker	NPY-Y1 ant conf	NPY-Y2 antag ct
Cc1csc(NC(=O)c2cc(-c3ccccc3)nc3ccccc23)n1	22*	-30	-105	13	19	12
COc1ccc(C2=NOC(C(=O)NCc3ccccc3)C2)cc1 (stereo unspecified)	29*	-12	-18	8	13	19*
C[n+]1c2n(c3ccccc31)N=C(c1cc(C(C)(C)C)c(O)c(C(C)(C)C)c1)CS2	65*	-28	-32	·	48*	39*
O=C(NCc1nc(-c2ccccc2)no1)c1ccc2c(c1)OCO2	22*	-3	-34	6	13	10
COC(=O)c1c(NC(=O)CN2CCCC(C)C2)c2c(C)cccc2n1C (stereo unspecified)	32*	-17	-16	13	6	4
O=C(c1ccccc1)c1cc(F)c(N2CCOCC2)cc1Cl	-4	5	9	-1	·	·
Cc1ccc(C(=O)CSc2nnc(COc3cccc(C)c3)o2)cc1	21*	-24	-43	13	10	10
CCOC(=O)c1c(CSc2ccccc2)n(C)c2ccc(O)c(CN3CCOCC3)c12	38*	-36	-57	·	30*	9
COc1cccc(CNn2cnnc2)c1OCc1ccc(F)cc1	1	-2	13	0	·	·
CCCCCCCn1c2c(c(=N)c3c1CCC3)CCCC2	80*	-37	-60	·	57*	43*
Cc1[nH]c(=O)c(C#N)cc1-c1ccccc1	26*	-37	-43	15	20*	38*
Clc1ccccc1CSc1cc2c(nn1)-c1ccccc1CC2	23*	-10	-11	12	4	8
N=C1C(c2nc3ccccc3s2)=C(O)CN1NC(=O)c1c[nH]c2ccccc12	28*	16	18	·	26*	28*
O=C(Nc1ccc(Cl)cc1)Nc1cccc2nsnc12	·	-4	-16	·	·	·
COC(=O)c1ccc(NC(=O)CN2C(=O)C3C4C=CC(C4)C3C2=O)cc1 (stereo unspecified)	23*	-3	16	4	3	3
Clc1ccc(OCCOCCN2CCc3ccccc3C2)c(Cl)c1	25*	-16	-28	10	8	8
Clc1cccc(Cl)c1CSc1cc2c(nn1)-c1ccccc1CC2	-2	-5	-10	1	·	·
CC(C)(C)NC(=O)NC(=O)CN1CCN(c2ncc(C(F)(F)F)cc2Cl)CC1	-1	4	14	2	·	·
Cc1ccc(SCCC(=O)Nc2ccc(OCc3ccccc3)cc2)cc1	7	-19	1	4	·	·
COc1ccc(-n2c(-c3ccc(Cl)cc3)c[n+]3c2CCc2ccccc2-3)cc1	23*	-6	-8	·	24*	11
CCCCCCCCCCOC(=O)C[N+](C)(C)C/C=C(/C)Cl	23*	-3	-1	15	11	12
S=c1[nH]nc(-c2ccc3ccccc3n2)o1	20*	-11	-3	12	11	7
CCC1CCCCN1c1nc(-c2cccc(OC)c2O)nc2ccccc12 (stereo unspecified)	1	15	4	9	·	·
Clc1ccc(-c2nnc(N3CCOCC3)o2)cc1	·	3	6	·	·	·
